Data taken from ChEMBL document CHEMBL4177753, “Structural Modification of Natural Product Ganomycin I Leading to Discovery of a α-Glucosidase and HMG-CoA Reductase Dual Inhibitor Improving Obesity and Metabolic Dysfunction in Vivo” (J Med Chem, 2018).
Calls of active or inactive are those of the source. The rule behind the calls is not given here.

Columns and labels:
Mus musculus [1] = experiment: In vivo inhibition of alpha-glucosidase activity in ob/ob mouse assessed as reduction of blood glucose AUC at 0.3 to 3 mg/kg administered daily via oral gavage for 30 days by OSTT; format: functional, organism-based
In short: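 Male ob/ob mice given 0.3–3.0 mg/kg daily by gavage; after overnight fast, sucrose (OSTT) or maltose (OMTT) 4.0 g/kg given orally; blood glucose by glucose meter at 0, 40, 80 and 120 min; AUC calculated from the time course.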

Mus musculus [2] = experiment: Hypoglycemic activity in ob/ob mouse assessed as decrease in blood glucose AUC at 0.3 to 3 mg/kg administered daily via oral gavage for 25 days by OGTT; format: functional, organism-based
In short: (§1)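 Male ob/ob or high-fat-diet C57BL/6J mice dosed daily by gavage at 0.3–3.0 mg/kg. OGTT: glucose 2 g/kg orally after overnight fast. ITT: insulin 0.6 U/kg i.p. after 4 h fast. Glucometer readings at 0, 40, 80 and 120 min; AUC computed from the curves.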

Mus musculus [3] = experiment: Toxicity in C57BL/6J mouse assessed as effect on plasma AST levels at 30 mg/kg administered daily via oral gavage for 3 months; format: organism-based; details: in vivo
In short: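 Long-term safety study in C57BL/6J mice, 20 male and 20 female, sorted by gender, blood glucose and body weight into four groups (n = 10 each). Treated groups of each sex got 30.0 mg/kg daily by oral gavage in soybean vehicle. Vehicle groups got an equal volume of soybean. Dosing ran three months, with behavior, survival, body weight, blood glucose, liver function and organ coefficients recorded.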

Mus musculus [4] = experiment: Antiobesity activity in ob/ob mouse assessed as change in lean mass at 3 mg/kg administered daily via oral gavage for 31 days; format: functional, organism-based
In short: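 Male ob/ob mice, n = 10 per group, grouped by blood glucose and body weight. Daily gavage at 0.3, 1.0 or 3.0 mg/kg in soybean vehicle, with soybean vehicle controls and C57BL/6J controls. Body weight, cumulative food intake, LEE index, fat mass and lean mass recorded. Mean ± SEM, one-way ANOVA with Tukey test.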

Mus musculus [5] = experiment: Antiobesity activity in antibiotic-treated ob/ob mouse assessed as reduction in weight gain at 3 mg/kg administered daily via oral gavage for 3 weeks; format: functional, organism-based
In short: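 Male ob/ob mice given drinking water with ampicillin (1 g/L), vancomycin and other antibiotics for three weeks. Groups of n = 8 were dosed at 3.0 mg/kg/day by mouth in soybean vehicle, alongside non-antibiotic ob/ob groups. Weight gain and food intake recorded.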

Mus musculus [6] = experiment: Hypolipidemic activity in ob/ob mouse assessed as decrease in serum AST levels at 0.3 to 3 mg/kg administered daily via oral gavage for 31 days; format: functional, organism-based
Mus musculus [7] = experiment: Downregulation of Tnfa mRNA expression in ob/ob mouse ileum at 3 mg/kg administered daily via oral gavage for 31 days by RNA-seq analysis; format: functional, organism-based
Mus musculus [8] = experiment: Hypoglycemic activity in C57BL/6J DIO mouse assessed as decrease in blood glucose AUC at 0.3 to 3 mg/kg administered daily via oral gavage for 25 days by OGTT; format: functional, organism-based; in short: as §1
Mus musculus [9] = experiment: Reduction of plasma LPS levels in ob/ob mouse at 1 mg/kg administered daily via oral gavage for 31 days by ELISA relative to vehicle-treated control; format: functional; parameters: scale not given: the % may be the effect or the level left
In short: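 Male ob/ob mice treated daily by gavage (soybean vehicle); plasma LPS and TNF-α quantified by ELISA kits. For antibiotic groups, ob/ob mice first received an oral antibiotic cocktail (ampicillin 1 g/L, vancomycin, neomycin, gentamycin, erythromycin) for three weeks, then 3.0 mg/kg/day; n = 8 per group.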

[10] = target: T1, 3-hydroxy-3-methylglutaryl-coenzyme A reductase (Sus scrofa, UniProt Q1W675); experiment: (§2) Inhibition of pig liver microsomal HMG-CoA reductase by colorimetric method
T1 sequence (Q1W675 whole entry): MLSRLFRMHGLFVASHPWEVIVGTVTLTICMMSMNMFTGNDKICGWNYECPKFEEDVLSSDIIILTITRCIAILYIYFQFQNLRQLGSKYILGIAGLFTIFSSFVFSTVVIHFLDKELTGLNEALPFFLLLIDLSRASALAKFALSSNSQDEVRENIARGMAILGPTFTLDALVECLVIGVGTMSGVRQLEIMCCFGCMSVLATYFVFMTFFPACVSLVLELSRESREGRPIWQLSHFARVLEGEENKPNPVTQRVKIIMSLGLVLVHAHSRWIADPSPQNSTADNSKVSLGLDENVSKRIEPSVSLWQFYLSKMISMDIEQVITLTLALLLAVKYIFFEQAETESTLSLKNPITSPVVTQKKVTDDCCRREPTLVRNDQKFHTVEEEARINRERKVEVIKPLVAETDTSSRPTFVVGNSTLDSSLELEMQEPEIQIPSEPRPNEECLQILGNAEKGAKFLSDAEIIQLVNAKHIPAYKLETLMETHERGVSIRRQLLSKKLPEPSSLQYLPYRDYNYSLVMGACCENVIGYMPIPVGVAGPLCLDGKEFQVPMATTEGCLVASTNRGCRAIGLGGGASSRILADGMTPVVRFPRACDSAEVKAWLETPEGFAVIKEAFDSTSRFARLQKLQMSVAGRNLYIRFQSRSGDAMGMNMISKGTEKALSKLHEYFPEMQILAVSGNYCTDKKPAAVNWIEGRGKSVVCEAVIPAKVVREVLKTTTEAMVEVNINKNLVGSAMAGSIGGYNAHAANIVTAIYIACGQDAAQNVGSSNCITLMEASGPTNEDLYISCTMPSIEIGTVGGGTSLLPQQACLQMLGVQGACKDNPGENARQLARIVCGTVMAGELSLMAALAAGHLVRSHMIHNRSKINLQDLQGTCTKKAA
In short: (§3)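 Pig liver microsomal HMG-CoA reductase; compounds tested at several concentrations, each in triplicate; control uses phosphate buffer instead of compound, blank uses buffer instead of enzyme. Absorbance read at 405 nm; % inhibition from blank-corrected OD of test versus control; IC50 fitted from the inhibition-concentration series.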

[11] = target: T2, 3-hydroxy-3-methylglutaryl-coenzyme A reductase (Sus scrofa) (UniProt Q1W675); experiment: as §2; in short: as §3
T2 sequence (whole entry): T1 sequence (Q1W675 whole entry)

Mus musculus [12] = experiment: Hypolipidemic activity in ob/ob mouse assessed as decrease in serum total cholesterol levels administered daily via oral gavage for 31 days; format: functional, organism-based
Prevotella = experiment: Decrease in Prevotella levels in cecum of ob/ob mouse at 3 mg/kg administered daily via oral gavage for 31 days by 16S rRNA gene high-throughput sequencing method; format: functional, organism-based
In short: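 Male ob/ob mice dosed daily by gavage at 1.0 or 3.0 mg/kg, compared with vehicle group. DNA extracted from about 150 mg caecum contents. 16S rRNA V3–V4 region amplified and sequenced on Illumina HiSeq PE250. Community compared by NMDS/MRPP; discriminant taxa identified by LEfSe.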

Mus musculus [13] = experiment: Hypolipidemic activity in C57BL/6J DIO mouse assessed as decrease in plasma triglyceride levels at 0.3 to 3 mg/kg administered daily via oral gavage for 5 weeks; format: functional, organism-based
In short: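 High-fat-diet male C57BL/6J mice, n = 8 per group, daily gavage at 0.3–3.0 mg/kg in soybean vehicle for 5 weeks. Serum total cholesterol, triglycerides and free fatty acids measured.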

With `CC(C)=CCC/C(C)=C/CCC1=C[C@H](c2ccc(C(C)(C)C)cc2)OC1=O` the inhibition (Mus musculus [1]) was “Active”, the Activity (Mus musculus [2]) was “Active” and the Activity (Mus musculus [3]) was “Non-Toxic”. The Activity (Mus musculus [4]) was “inactive”, the Activity (Mus musculus [5]) was “Active” and the Activity (Mus musculus [6]) was “Active”. The Activity (Mus musculus [7]) was “Active”, the Activity (Mus musculus [8]) was “Active” and the Activity (Mus musculus [9]) was 29.8%. The IC50 [10] was 5.82 µM, the inhibition [11] was “Dose-dependent effect” and the Activity (Mus musculus [12]) was “Dose-dependent effect”. The Activity (Prevotella) was “Active” and the Activity (Mus musculus [13]) was “Active”.
